Test results as given in ChEMBL document CHEMBL2417382, “Derivatives of grindelic acid: from a non-active natural diterpene to synthetic antitumor derivatives” (2013).
Activity calls are given as the source filed them. No cut-off for these calls is given here.

Assays:
Type in all cases: functional
HeLa = assay: Antiproliferative activity against human HeLa cells after 48 hrs by SRB assay
Summary of the method: (§1)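 Cells grown in RPMI 1640 with 5% heat-inactivated FCS and 2 mM L-glutamine. Seeded per well at 20,000 (WiDr), 15,000 (T-47D) or 10,000 (HeLa, SW1573, HBL-100). Dosing started the day after plating, in triplicate at 1–100 µM, with 0.25% DMSO as the vehicle control. After 48 h, TCA fixation, SRB staining and OD at 492 nm. Percentage growth calculated against untreated cells from OD at T0 and end, using NCI formulas.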

WiDr = assay: Antiproliferative activity against human WiDr cells after 48 hrs by SRB assay; summary of the method: as §1
SW1573 = assay: Antiproliferative activity against human SW1573 cells after 48 hrs by SRB assay; conditions: SW1573, 48 h; summary of the method: as §1
T47D = assay: Antiproliferative activity against human T47D cells after 48 hrs by SRB assay; summary of the method: as §1
HBL-100 = assay: Antiproliferative activity against human HBL100 cells after 48 hrs by SRB assay; conditions: HBL-100, 48 h; summary of the method: as §1

Compound	GI50 (HeLa)	GI50 (WiDr)	GI50 (SW1573)	GI50 (T47D)	GI50 (HBL-100)
CC1=CC[C@H]2C(C)(C)CCC[C@]2(C)[C@@]12CC[C@@](C)(CCOC(=O)n1ccnc1)O2	18 µM	13 µM	17 µM	17 µM	16 µM
CC1=CC[C@H]2C(C)(C)CCC[C@]2(C)[C@@]12CC[C@@](C)(CC(=O)N(Cc1ccccc1)C(C)(C)C(=O)NCCN1CCOCC1)O2	18 µM	12 µM	16 µM	19 µM	16 µM
CC1=CC[C@H]2C(C)(C)CCC[C@]2(C)[C@@]12CC[C@@](C)(C/C=C/CO)O2	18 µM	17 µM	17 µM	17 µM	17 µM
CC1=CC[C@H]2C(C)(C)CC[C@H](O)[C@]2(C)[C@@]12CC[C@@](C)(CC(=O)O)O2	> 100 µM	> 100 µM	> 72 µM	> 100 µM	> 100 µM
CC[C@@]1(O)C(=O)OCc2c1cc1n(c2=O)Cc2cc3ccccc3nc2-1 [CAMPTOTHECIN]	0.6 µM	1.8 µM	0.25 µM	2 µM	0.23 µM
C#Cc1cccc(-c2cn(CC[C@]3(C)CC[C@@]4(O3)C(C)=CC[C@H]3C(C)(C)CCC[C@@]34C)nn2)c1	> 100 µM	> 100 µM	> 100 µM	> 100 µM	> 100 µM
CC1=CC[C@H]2C(C)(C)CCC[C@]2(C)[C@@]12CC[C@@](C)(CCn1cc(C[C@]3(C)CC[C@@]4(O3)C(C)=CC[C@H]3C(C)(C)CCC[C@@]34C)nn1)O2	17 µM	inactive	11 µM	17 µM	9.3 µM
CC1=CC[C@H]2C(C)(C)CCC[C@]2(C)[C@@]12CC[C@@](C)(CCOC(=O)NCc1cn(CC[C@]3(C)CC[C@@]4(O3)C(C)=CC[C@H]3C(C)(C)CCC[C@@]34C)nn1)O2	> 100 µM	> 100 µM	> 100 µM	> 100 µM	> 100 µM
CCCCCCCCCCc1cn(CC[C@]2(C)CC[C@@]3(O2)C(C)=CC[C@H]2C(C)(C)CCC[C@@]23C)nn1	25 µM	15 µM	15 µM	44 µM	16 µM
CC1=CC[C@H]2C(C)(C)CCC[C@]2(C)[C@@]12CC[C@@](C)(CCN=[N+]=[N-])O2	> 100 µM	> 100 µM	> 100 µM	> 100 µM	> 100 µM
CC1=CC[C@H]2C(C)(C)CCC[C@]2(C)[C@@]12CC[C@@](C)(CC(=O)N(Cc1ccccc1)C(C)(C)C(=O)NC1CCCCC1)O2	4.7 µM	5.1 µM	3.6 µM	4.4 µM	3.7 µM
CC1=CC[C@H]2C(C)(C)CCC[C@]2(C)[C@@]12CC[C@@](C)(CCn1cc(CCCCc3cn(CC[C@]4(C)CC[C@@]5(O4)C(C)=CC[C@H]4C(C)(C)CCC[C@@]45C)nn3)nn1)O2	2.7 µM	–	3 µM	4.3 µM	2.9 µM
CC1=CC[C@H]2C(C)(C)CCC[C@]2(C)[C@@]12CC[C@@](C)(CC=O)O2	17 µM	15 µM	17 µM	26 µM	14 µM
CC1=CC[C@H]2C(C)(C)CCC[C@]2(C)[C@@]12CC[C@@](C)(CCn1cc(COc3cccc(OCc4cn(CC[C@]5(C)CC[C@@]6(O5)C(C)=CC[C@H]5C(C)(C)CCC[C@@]56C)nn4)c3)nn1)O2	> 100 µM	> 100 µM	> 100 µM	> 100 µM	> 100 µM
CC1=CC[C@H]2C(C)(C)CCC[C@]2(C)[C@@]12CC[C@@](C)(C/C=C(\C)CO)O2	16 µM	19 µM	18 µM	15 µM	16 µM
CC1=CC[C@H]2C(C)(C)CCC[C@]2(C)[C@@]12CC[C@@](C)(CC(=O)N(Cc1ccccc1)C(C)(C)C(=O)NC(C)(C)C(C)(C)C)O2	30 µM	49 µM	14 µM	40 µM	10 µM

Compound	GI50 (HeLa)	GI50 (WiDr)	GI50 (SW1573)	GI50 (T47D)	GI50 (HBL-100)
CC1=CC[C@H]2C(C)(C)CCC[C@]2(C)[C@@]12CC[C@@](C)(CC(=O)N(Cc1ccccc1)C(C)(C)C(=O)NC(C)(C)C)O2	5.3 µM	12 µM	11 µM	3.9 µM	4.6 µM
CCCCNC(=O)C(C)(C)N(Cc1ccccc1)C(=O)C[C@]1(C)CC[C@@]2(O1)C(C)=CC[C@H]1C(C)(C)CCC[C@@]12C	2.9 µM	3.1 µM	1.8 µM	3 µM	1.9 µM
CCOC(=O)/C=C/C[C@]1(C)CC[C@@]2(O1)C(C)=CC[C@H]1C(C)(C)CCC[C@@]12C	19 µM	35 µM	18 µM	32 µM	16 µM
CC1=CC[C@H]2C(C)(C)CCC[C@]2(C)[C@@]12CC[C@@](C)(C[C@@H]1O[C@H]1CO)O2	17 µM	19 µM	18 µM	16 µM	16 µM
CC1=CC[C@H]2C(C)(C)CCC[C@]2(C)[C@@]12CC[C@@](C)(CCO)O2	17 µM	21 µM	19 µM	16 µM	17 µM
C#CC[C@]1(C)CC[C@@]2(O1)C(C)=CC[C@H]1C(C)(C)CCC[C@@]12C	16 µM	4.8 µM	15 µM	28 µM	17 µM
COC(=O)C[C@]1(C)CC[C@@]2(O1)C(C)=CC[C@H]1C(C)(C)CCC[C@@]12C	16 µM	23 µM	18 µM	19 µM	17 µM
CC1=CC[C@H]2C(C)(C)CCC[C@]2(C)[C@@]12CC[C@@](C)(C[C@H]1O[C@@H]1CO)O2	17 µM	17 µM	18 µM	15 µM	16 µM
CCOC(=O)/C(C)=C/C[C@]1(C)CC[C@@]2(O1)C(C)=CC[C@H]1C(C)(C)CCC[C@@]12C	18 µM	37 µM	20 µM	32 µM	17 µM
CC1=CC[C@H]2C(C)(C)CCC[C@]2(C)[C@@]12CC[C@@](C)(CC(=O)N(c1ccccc1)C(C)(C)C(=O)Nc1c(C)cccc1C)O2	22 µM	37 µM	5.9 µM	21 µM	8.7 µM
CC1=CC[C@H]2C(C)(C)CCC[C@]2(C)[C@@]12CC[C@@](C)(CC(=O)N(Cc1ccccc1)C(C)(C)C(=O)Nc1c(C)cccc1C)O2	11 µM	38 µM	5.1 µM	31 µM	8.9 µM
CC1=CC[C@H]2C(C)(C)CCC[C@]2(C)[C@@]12CC[C@@](C)(CCOC(=O)NCCCN(C)C)O2	7.8 µM	1.4 µM	8 µM	4.3 µM	6.1 µM
CC1=CC[C@H]2C(C)(C)CCC[C@]2(C)[C@@]12CC[C@@](C)(CC(=O)O)O2	60 µM	57 µM	49 µM	69 µM	46 µM
CC1=CC[C@H]2C(C)(C)CCC[C@]2(C)[C@@]12CC[C@@](C)(CC(=O)N(c1ccccc1)C(C)(C)C(=O)NC(C)(C)C)O2	5.7 µM	6.8 µM	5.8 µM	5.3 µM	5.4 µM
CC1=CC[C@H]2C(C)(C)CCC[C@]2(C)[C@@]12CC[C@@](C)(CC(=O)N(Cc1ccccc1)C(C)(C)C(=O)NCc1ccccc1)O2	1.6 µM	1.8 µM	1.2 µM	1.9 µM	0.95 µM
C#CCNC(=O)OCC[C@]1(C)CC[C@@]2(O1)C(C)=CC[C@H]1C(C)(C)CCC[C@@]12C	14 µM	12 µM	13 µM	16 µM	14 µM
